This is a sample that favours compounds with a hit; in the whole collection about 1.8% have one here.
M5 ag: CHRM5 agonism in calcium assay. activation, % at 3 µM. P08912. CHO-K1 hM5 cells, Fluo-8 calcium fluorescence; 0% DMSO wells, 100% maximal acetylcholine response. 0.19% of 360,000 active;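 active = activation above the run's mean over test compounds plus 3 SD, cut at about 23% in these data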;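 also: signal is peak over basal fluorescence ratio across the kinetic read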
M5 antag: antagonists of human muscarinic M5 receptor (CHRM5). 0.59% of 360,000 active. CHO-hM5 cells, Fluo-8 calcium fluorescence, ACh EC80. inhibition, % at 3 µM;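 active = inhibition above a per-plate cutoff, the mean of that plate's test compounds plus 3 SD, cut at about 27% in these data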
CHRM4 PAM: CHRM4 positive allosteric modulation; P08173; AID 624126; CHO-K1 hM4/Gqi5, Fluo-8 calcium fluorescence, ACh EC20; 0% = ACh EC20, 100% = maximal ACh; 0.4% of 360,000 active; activation, % at 3 µM;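 active = activation above its plate's cutoff, the mean activation of sample wells plus 3 SD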
Target sequence (P08173 whole entry, looked up): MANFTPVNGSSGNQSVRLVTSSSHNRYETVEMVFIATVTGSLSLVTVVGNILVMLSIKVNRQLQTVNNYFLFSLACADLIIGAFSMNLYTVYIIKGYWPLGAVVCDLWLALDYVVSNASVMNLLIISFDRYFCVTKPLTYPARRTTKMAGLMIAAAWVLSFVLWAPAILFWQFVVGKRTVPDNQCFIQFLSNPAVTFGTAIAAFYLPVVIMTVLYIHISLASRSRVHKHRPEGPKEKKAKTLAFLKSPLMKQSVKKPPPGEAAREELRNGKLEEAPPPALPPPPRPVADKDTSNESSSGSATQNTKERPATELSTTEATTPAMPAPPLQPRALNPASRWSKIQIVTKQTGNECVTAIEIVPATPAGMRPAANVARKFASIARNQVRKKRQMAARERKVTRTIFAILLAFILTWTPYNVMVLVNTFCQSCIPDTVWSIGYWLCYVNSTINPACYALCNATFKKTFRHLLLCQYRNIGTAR
CHRM5 PAM: potentiates acetylcholine response at human M5 receptor; 0.3% of 360,000 active; activation, % at 3 µM; CHO-K1 hM5, Fluo-8 calcium, ACh EC20 PAM; 0% = ACh EC20, 100% = ACh EC100;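 active = activation above the run cutoff, the mean activation of all test compounds plus 3 SD, cut at about 18% in these data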
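Replicates: One well per compound, no replicates | System: Human M5 receptor in CHO-K1 cells | Benchmarks: Low control EC20 acetylcholine (0%), high control EC100 acetylcholine (100%) | Probe or stimulus: Acetylcholine, EC20 level | Times: Fluo-8 loading 80 min at 37 °C plus 30 min room temperature | Signal: Intracellular calcium via Fluo-8 fluorescence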
M4 antag: blocks acetylcholine activation of human M4 receptor; P08173; CHO-hM4 cells, ACh EC80, Fluo-8 calcium fluorescence; inhibition, % at 3 µM; 0.73% of 360,000 active; AID 624125;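 active = inhibition above its plate's cutoff, the mean inhibition of sample wells plus 3 SD, cut at about 27% in these data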
M4 ag: CHRM4 agonism in calcium assay; CHO-K1 hM4/Gqi5, Fluo-8 calcium fluorescence; vehicle 0%, full acetylcholine response 100%; 0.14% of 360,000 active; activation, % at 3 µM; P08173;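 active = activation above the run mean over all test wells plus 3 SD, cut at about 32% in these data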;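 also: peak over basal fluorescence ratio per well then scaled between controls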
Hits are given with their value; n = inactive; ! = not confirmed by another sample.

SMILES	M5 ag	M5 antag	CHRM4 PAM	CHRM5 PAM	M4 antag	M4 ag
COc1ccc(CNC(=O)c2ccc(Cl)c(S(=O)(=O)N3CCOCC3)c2)cc1OC	n	n	n	n	n	n
COc1ccc(NS(=O)(=O)c2ccc(-c3coc(C)n3)cc2)cc1OC	n	51	n	n	47	n
CCCNC(=O)c1nnsc1S(=O)(=O)c1ccc(Cl)cc1	n	n	n	n	65	n
COc1ccccc1NC(=S)NCCc1ccc(S(N)(=O)=O)cc1	n	n	n	n	n	n
Cc1cccc(CS(=O)(=O)c2nnc([C@H](Cc3ccccc3)NC(=O)OC(C)(C)C)o2)c1	n	n	n	n	67	n
CCOC(=O)N1CCN(C(=O)c2ccc3nc(N4CCC(C)CC4)sc3c2)CC1	n	n	16	n	n	n
CC1=CC(=O)C(C(C)=Nc2cccc(Cl)c2)C(=O)O1 (stereo not given)	n	n	n	n	n	n
O=C(CN1C(=O)NC2(CCCCC2)C1=O)Nc1cccc2ncccc12	n	n	24	n	n	n
CC1(C)NC(=O)N(CC(O)COc2ccccc2C(=O)Nc2ccccc2)C1=O (stereo not given)	n	n	n	n	n	n
N#C/C(=C/c1ccc(N2CCCCC2)o1)C(=O)Nc1ccc2ccccc2c1	457	91	n	n	84	181
COc1ccccc1-c1noc(CCC(=O)Nc2cc(C(F)(F)F)ccc2Cl)n1	n	n	n	19	31	n
Cc1nc(SCC(=O)N2CCC(Cc3ccccc3)CC2)[nH]c(=O)c1C	n	n	n	n	n	n
CCC(c1nc2ccccc2[nH]1)n1c(-c2ccnc(Cl)c2)nc2ccccc21 (stereo not given)	n	n	n	n	n	n
CCC(=O)C1CCCN(C(=O)CCc2nnc(C3(c4ccc(Cl)cc4)CCC3)o2)C1 (stereo not given)	n	n	21	n	n	n
O=C(N/C(=C/c1cccnc1)C(=O)N1CCOCC1)c1ccccc1	n	n	21.0	n	n	n
Cc1c(Cl)cccc1NC(=S)N(CCCN1CCOCC1)Cc1cccs1	n	n	n	n	56	n
O=S(=O)(NCC(c1ccccc1)N1CCNCC1)c1ccc(Cl)cc1 (stereo not given)	n	n	n	n	n	n
Cc1ccc(C(=O)NNc2ncnc3c2cnn3C)cc1	n	n	n	18.6	n	n
CCOC(=O)Cn1nc(C)n(-c2ccc(C(C)(C)C)cc2)c1=O	n	n	n	21	n	n
O=C1C2C3c4ccccc4C(c4ccccc43)[C@@H]2C(=O)N1c1ccccn1 (stereo not given in full)	n	n	n	n	n	n
CN1CCc2cccc3c2[C@H]1Cc1ccc(O)c(O)c1-3	n	n	n	n	81.3!	n
CCN(CC)CCCNC(=O)CNC(=O)c1nn(-c2ccc(OC)cc2OC)c(=O)c2ccccc12	n	n	n	n	n	n
O=C(Oc1cccc2c(OC(=O)N3CCOCC3)cccc12)N1CCOCC1	n	n	n	n	n	n
Cc1nn(CC(=O)NC(=O)c2ccccc2)c(C)c1[N+](=O)[O-]	n	n	22.8	n	n	n
CCSc1nc2cc(S(=O)(=O)N3CCOCC3)ccc2o1	n	n	n	n	n	n
SMILES	M5 ag	M5 antag	CHRM4 PAM	CHRM5 PAM	M4 antag	M4 ag
CCOc1ccc(/C=C/C2=Cc3c(sc(NC(=O)CSc4n[nH]c(N)n4)c3C#N)C(C)(C)C2)cc1	n	n	n	n	47	n
Cc1ccccc1NC(=S)NN1CCN(C)CC1	n	n	30.3	n	n	n
CC(Nc1ncnc2sccc12)c1ccccc1 (stereo not given)	n	33	n	n	n	n
CC(C)Sc1cc(N2CCOCC2)nc(-c2ccccc2)n1	n	n	32	n	n	n
CCCCn1c(SCC(=O)N(C)C2CCS(=O)(=O)C2)nc2cc(S(N)(=O)=O)ccc21 (stereo not given)	n	n	n	n	n	n
COC(=O)[C@@]1(Cc2ccc(OC)cc2)[C@H]2c3cc(C(=O)N4CCCC4)n(Cc4ccc(C)c(F)c4F)c3C[C@H]2CN1C(=O)c1ccccc1	n	n	n	n	n	n
C/C(=N\NC(=O)Nc1ccccc1)c1ccc2ccccc2c1	n	33.8	n	n	n	n
CCC1(c2ccc(OC)cc2)NC(=O)N(CC(=O)N2CCc3ccccc32)C1=O (stereo not given)	38.7	n	n	n	n	n
O=C(CCNC(=O)c1ccccc1Cl)Nc1cccc(S(=O)(=O)N2CCOCC2)c1	n	n	n	n	n	n
COc1cccc(C(=O)OCCN2CCCCC2)c1	n	30	n	n	n	n
CCOC(=O)C1CCN(c2cc3c(cc2NC(=O)c2ccccc2OCC)n(C)c(=O)n3C)CC1	n	33.9	n	n	n	n
CON(C)C(=O)C[C@@H]1C[C@H](OC(=O)c2ccc([N+](=O)[O-])cc2)CN1C(=O)OC(C)(C)C	n	n	n	n	n	n
O=C(Nc1ccc2c(c1)OCCO2)Nc1ccc2c(c1)OCO2	n	n	n	n	n	n
NC(=NCc1ccco1)NC(=O)c1ccc(Cl)cc1	n	n	n	n	n	n
CCn1c(COc2ccc3ccccc3c2C)nnc1SCC(=O)Nc1cccc(C(=O)O)c1	n	n	25	n	n	n
CCN(CC)CCN1c2ccccc2Sc2ccc3ccccc3c21	n	80	n	n	n	n
CN(CCNC(=O)c1c[nH]c2c1ccc1ccccc12)CCNC(=O)c1c[nH]c2c1ccc1ccccc12	n	n	n	n	n	n
CCCCS/C(=C(/C#N)C(N)=O)c1cc2c([nH]1)CCCC2	n	n	n	n	34.3	n
COc1ccc(C(c2nnnn2C2CCCCC2)N2CCN(C/C=C/c3ccccc3)CC2)cc1 (stereo not given)	n	58	n	n	31	n
CCOc1ccccc1C(=O)OCC(=O)NCC1CCCCC1	n	n	n	n	41.9	n
Nc1c(C(=O)c2ccccc2)sc2nsc(SCCN3CCCC3)c12	31.6	n	n	n	n	n
CC(=O)OCC(=O)N1N=C(c2ccc3ccccc3c2)CC1c1ccccc1 (stereo not given)	n	n	n	n	n	n
CCCCn1c(N)c(N(CC(C)C)C(=O)c2cccc(S(=O)(=O)N3CCCCCC3)c2)c(=O)[nH]c1=O	n	n	n	n	n	n
COc1ccc(NC(=O)C(C)Oc2ccc(/C(C)=N\O)cc2)cc1 (stereo not given)	27	n	n	n	n	n
CC(=O)Nc1c(Cl)cnn(-c2ccccc2)c1=O	n	n	n	21.9	n	n
CC(C)(C)OC(=O)CNC(=O)c1[nH]cnc1C(=O)NCCCCCN	n	n	n	n	n	n

Screening results (PubChem)
